Test results reported in the array DNA melting data of Ke et al. (doi:10.1101/2024.01.08.574731).

What was measured:
[1] = melting temperature; fluorescence melt of hairpins on a sequencing array, two-state fit, raised by 9.35 °C to match UV melts; conditions: sodium 0.088 M
Method in brief: (§1)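 On a sequenced MiSeq flow cell, library hairpins with annealed Cy3 and quencher oligos were imaged for Cy3 fluorescence in 2.5 °C steps up to 60 °C, in 50 mM Na-HEPES pH 8.0, 25 mM NaCl. Normalisation used pre-quench Cy3 and control constructs. Bootstrapped two-state fits gave melting temperature and folding enthalpy, combined by inverse variance across four replicates and with fitted temperatures raised by 9.35 °C to match UV melts.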

[2] = folding enthalpy; higher = less favourable; fluorescence melt of hairpins on a sequencing array, two-state fit; conditions: sodium 0.088 M
Method in brief: as §1

Sequence	Tm [1] [°C]	folding enthalpy [2] [kcal/mol]
GCAGGTGGAAACGCCTGC (((((.(....).)))))	61.8	-46.6
GGCAACGGAAACGTCACC ((..(((....)))..))	26	-13.9
GCCGGAGGAAACCCCGGC (((((.(....).)))))	59.6	-36
GCATTACGAAAGTATTGC (((.(((....))).)))	48.9	-29.3
GATCTTGTGGAAGATC ((((((....))))))	41.3	-29.4
GTAGCGGCGAAAGCCTAC (((..(((....))))))	29.9	-10.4
GGAGTTGGAAACAGCTTC (.((.((....)).)).)	37.1	-37
GACAATACGAAAGTAGTC (((..(((....))))))	30.3	-16.4
GCGATCTCTCGC ((((....))))	47.9	-31.1
CGATCGGAAACGAAATCG ((((((....)))..)))	33.9	-22.2
GATGCCGGAAACGGCGTC ((.((((....)))).))	62.6	-21.2
GAATTCCCGAAAGGGTTC (((..(((....))))))	28	-13
GATCGCCGAGCGATC ((((((...))))))	67.3	-32.5
GCCGGCGGAAACGCCAGC ((.((((....)))).))	58.5	-15.4
CGGCCGGAAACGGACCG ((((((....))).)))	54.6	-25
GATCGGTGTCCCGATC ((((((....))))))	58.4	-38.3
GATCAGTCAACTGATC ((((((....))))))	50.9	-37.6
GTGTTCGAAAGAAGCAC ((((((....))).)))	37.4	-21.8
CACTGGAAACAGTG (((((....)))))	50.7	-26.7
GATCATTATAATGATC ((((((....))))))	49.7	-33.1
GACGTAGGAAACTATGTC (((.(((....))).)))	43.9	-30
GCCTGGCGAAAGCCATGC ((.((((....)))).))	56.7	-17.2
GTCAACGGAAACGTCGAC (((.(((....))).)))	44.4	-33

Sequence	Tm [1] [°C]	folding enthalpy [2] [kcal/mol]
GGCTGCGAAAGCATTGCC ((((((....)))..)))	52.8	-19.5
GATCATTGGATGATC ((((((...))))))	44.8	-31.7
GATAGGGGAAACCCTACC (.(((((....))))).)	31.1	-16.8
GGTTCCGAAAGGACAACC ((((((....)))..)))	36.7	-19.9
GCGATCGCGAAAGCGCGC (((..(((....))))))	55.2	-15.4
GATCCCAACCGGGATC ((((((....))))))	63.4	-35.1
GGTCAACGAAAGTTACC (((.(((....))))))	38.2	-20.6
GCCGGCGAAAGCCAAGGC ((((((....)))..)))	65.3	-22.8
GAGAGCGAAAGCTTACTC ((((((....)))..)))	30.6	-12.3
GCGCATCGAAAGATACGC (((.(((....))).)))	54.5	-38.6
GGATTACGAAAGTAGTCC (((.(((....))).)))	50.9	-37.5
GCAGTGCGAAAGCACAGC ((.((((....)))).))	68.2	-17.1
GACCGACGAAAGTCCGTC (((.(((....))).)))	43.1	-23.9
GATATCGGAAACGACATC (((.(((....))).)))	32.7	-27.9
GCAACCCGAAAGGGATGC (((.(((....))).)))	63.5	-32.9
GCGATAGGAAACTACCGC (((.(((....))).)))	44.7	-28.5
GAGGCCGAAAGGCGCTC ((((((....))).)))	57	-13.8
GATCTGAGTCAGATC ((((((...))))))	47.5	-36.5
GATCAGGGGACTGATC ((((((....))))))	53.8	-32.5
GTGTGAGGAAACTCACGC (.(((((....))))).)	53.3	-35.9
GATCTGAAATCAGATC ((((((....))))))	45.1	-36.1
GACACACGAAAGTGAGTC (((.(((....))).)))	56.1	-31
GCTCATGAAAATGAGC ((((((....))))))	63.6	-38.5

Sequence	Tm [1] [°C]	folding enthalpy [2] [kcal/mol]
GGGTAAGCGAAAGCTCCC (((..(((....))))))	47.8	-20.6
GGGGCCGAAAGGCTACCC ((((((....)))..)))	53.2	-14.8
GGGTACGAAAGTACTCCC ((((((....)))..)))	45.6	-13.4
GCTTCCGAAAGGAGAGC ((((((....))).)))	49.2	-22.3
GATCACAAACGTGATC ((((((....))))))	55.6	-33.2
GATCAGGCGCTGATC ((((((...))))))	47.9	-33.8
GCCTAGTCGAAAGACGGC (((..(((....))))))	51.6	-21
GCGACCCTCGC ((((...))))	49.4	-20.7
GATCGTGATCACGATC ((((((....))))))	58.2	-53
GCGTTGACGAAAGTCCGC (((..(((....))))))	51.4	-24.1
GAATTACGAAAGTATTTC (((.(((....))).)))	35.2	-19.6
CGCATCCGGAAACGGGCG (((..(((....))))))	46.9	-26.7
GATCCGGTACCGGATC ((((((....))))))	64.5	-43.4
GCAGCCGAAAGGCTTTGC ((((((....)))..)))	42.2	-10.2
GGCTAACCGAAAGGTGCC (((..(((....))))))	53.6	-22.4
GCCCATCCGAAAGGAGGC (((..(((....))))))	44.5	-14.3
GTGTGTCGAAAGACCCAC (((.(((....))).)))	49.4	-29
GTGGTAGGAAACCACCAC (((((.(....).)))))	49.4	-22.5
GAGCTGGCGAAAGCCCTC (((..(((....))))))	36.6	-5.81
GCCACTCCGAAAGGAGGC (((..(((....))))))	43.9	-8.62
GATCCACACATGGATC ((((((....))))))	52.4	-40
GCATCAGGAAACCAATGC ((((..(....)..))))	23.8	-12.1
GTGGCCGAAAGGCAGCAC ((((((....)))..)))	46.3	-14.1
